Calls of active or inactive are those of the source. The calls are words filed in the database; no cut-off is given here.
Experiments:
[1] = Tmax in mouse at 100 mg/kg, ip administered through DMA/solutol/water; type: ADME, organism-based; settings: in vivo
[2] = AUCinfinity in mouse at 100 mg/kg, ip administered through DMA/solutol/water; type: ADME, organism-based; design: dose 100 mg/kg, route intraperitoneal, time infinity; settings: in vivo
[3] = AUClast in mouse at 100 mg/kg, po; type: ADME, organism-based; settings: in vivo
[4] = Oral bioavailability in mouse at 25 mg/kg; type: ADME, organism-based; settings: in vivo
[5] = Tmax in mouse at 100 mg/kg, po; type: ADME, organism-based; settings: in vivo
[6] = Clearance in mouse at 1 mg/kg, iv; type: ADME, organism-based; settings: in vivo
[7] = Tmax in mouse at 25 mg/kg, ip; type: ADME, organism-based; settings: in vivo
[8] = Cmax in mouse at 25 mg/kg, po; type: ADME, organism-based; design: dose 25 mg/kg, route oral; settings: in vivo
[9] = AUCinfinity in mouse at 25 mg/kg, po; type: ADME, organism-based; design: dose 25 mg/kg, route oral, time infinity; settings: in vivo
NCI-H1650 [10] = assay: Cytotoxicity against human NCI-H1650 cells assessed as growth inhibition after 48 hrs by MTT assay; type: functional; settings: NCI-H1650, 48 h
Outline: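 H1650 cells were exposed to drug for 48 h at five concentrations bracketing 1–40 μM in 10 μM steps, with MTT read-out. GI50 is given only where the data form a sigmoidal dose response.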

[11] = Bioavailability in mouse at 100 mg/kg, ip administered through DMA/solutol/water; type: ADME, organism-based; settings: in vivo
[12] = AUClast in mouse at 1 mg/kg, iv; type: ADME, organism-based; settings: in vivo
[13] = AUCinfinity in mouse at 25 mg/kg, ip; type: ADME, organism-based; design: dose 25 mg/kg, time infinity, route intraperitoneal; settings: in vivo
[14] = Oral bioavailability in mouse at 100 mg/kg; type: ADME, organism-based; settings: in vivo
[15] = AUClast in mouse at 25 mg/kg, ip; type: ADME, organism-based; settings: in vivo
[16] = Half life in mouse at 1 mg/kg, iv; type: ADME, organism-based; settings: in vivo
[17] = AUClast in mouse at 100 mg/kg, ip administered through DMA/solutol/water; type: ADME, organism-based; settings: in vivo
[18] = Bioavailability in mouse at 25 mg/kg, ip; type: ADME, organism-based; settings: in vivo
[19] = Cmax in mouse at 25 mg/kg, ip; type: ADME, organism-based; design: dose 25 mg/kg, route intraperitoneal; settings: in vivo
[20] = AUCinfinity in mouse at 1 mg/kg, iv; type: ADME, organism-based; design: dose 1 mg/kg, time infinity, route intravenous; settings: in vivo
[21] = Cmax in mouse at 100 mg/kg, po; type: ADME, organism-based; design: dose 100 mg/kg, route oral; settings: in vivo
[22] = Tmax in mouse at 25 mg/kg, po; type: ADME, organism-based; settings: in vivo
[23] = Volume of distribution at steady state in mouse at 1 mg/kg, iv; type: ADME, organism-based; settings: in vivo, read-out: Vdss
[24] = AUClast in mouse at 25 mg/kg, po; type: ADME, organism-based; settings: in vivo
[25] = Cmax in mouse at 100 mg/kg, ip administered through DMA/solutol/water; type: ADME, organism-based; design: dose 100 mg/kg, route intraperitoneal; settings: in vivo
[26] = biological target: D(1A) dopamine receptor (Homo sapiens) (UniProt P21728); assay: Binding affinity to dopamine D1 receptor (unknown origin) at 0.1 mM by radioligand displacement assay relative to control
Sequence of D(1A) dopamine receptor (Homo sapiens) (P21728 whole entry): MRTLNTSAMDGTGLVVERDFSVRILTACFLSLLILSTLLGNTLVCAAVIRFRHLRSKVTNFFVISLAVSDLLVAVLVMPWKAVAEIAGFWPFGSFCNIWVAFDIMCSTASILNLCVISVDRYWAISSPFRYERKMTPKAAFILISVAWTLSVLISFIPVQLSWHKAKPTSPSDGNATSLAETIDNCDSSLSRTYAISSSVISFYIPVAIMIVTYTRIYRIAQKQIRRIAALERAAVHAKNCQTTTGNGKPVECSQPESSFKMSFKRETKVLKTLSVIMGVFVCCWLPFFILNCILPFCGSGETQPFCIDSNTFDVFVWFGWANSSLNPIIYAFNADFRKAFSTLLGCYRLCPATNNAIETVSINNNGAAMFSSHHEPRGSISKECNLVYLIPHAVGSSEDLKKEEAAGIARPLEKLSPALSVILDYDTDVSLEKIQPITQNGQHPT

[27] = biological target: D(2) dopamine receptor (Homo sapiens) (UniProt P14416); assay: Binding affinity to dopamine D2 receptor (unknown origin) at 0.1 mM by radioligand displacement assay relative to control
Sequence of D(2) dopamine receptor (Homo sapiens) (P14416 whole entry): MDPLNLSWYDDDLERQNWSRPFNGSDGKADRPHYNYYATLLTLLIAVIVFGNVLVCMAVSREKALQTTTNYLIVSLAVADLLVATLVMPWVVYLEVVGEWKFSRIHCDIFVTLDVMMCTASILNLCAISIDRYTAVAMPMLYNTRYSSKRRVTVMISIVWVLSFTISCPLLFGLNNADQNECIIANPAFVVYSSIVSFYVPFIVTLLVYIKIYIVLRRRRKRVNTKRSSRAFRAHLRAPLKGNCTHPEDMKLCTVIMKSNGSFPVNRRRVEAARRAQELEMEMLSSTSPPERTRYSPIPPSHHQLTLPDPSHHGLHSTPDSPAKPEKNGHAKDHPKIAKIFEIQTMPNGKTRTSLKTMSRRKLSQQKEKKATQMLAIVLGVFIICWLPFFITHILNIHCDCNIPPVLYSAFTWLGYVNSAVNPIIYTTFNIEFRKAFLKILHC

[28] = biological target: T1, D(4) dopamine receptor (Homo sapiens) (UniProt P21917); assay: Binding affinity to dopamine D4 receptor (unknown origin) at 0.1 mM by radioligand displacement assay relative to control
T1 sequence (whole entry): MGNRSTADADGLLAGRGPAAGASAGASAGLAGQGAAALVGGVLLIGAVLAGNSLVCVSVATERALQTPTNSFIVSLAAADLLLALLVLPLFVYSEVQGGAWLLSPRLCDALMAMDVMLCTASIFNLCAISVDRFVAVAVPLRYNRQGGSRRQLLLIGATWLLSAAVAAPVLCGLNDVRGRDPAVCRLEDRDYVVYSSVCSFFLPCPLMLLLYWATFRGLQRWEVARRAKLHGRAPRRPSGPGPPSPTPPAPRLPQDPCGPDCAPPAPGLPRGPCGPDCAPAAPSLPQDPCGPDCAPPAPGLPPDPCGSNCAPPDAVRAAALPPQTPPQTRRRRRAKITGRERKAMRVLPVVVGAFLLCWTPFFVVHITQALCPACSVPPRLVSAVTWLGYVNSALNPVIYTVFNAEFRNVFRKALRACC

[29] = biological target: D(3) dopamine receptor (Homo sapiens) (UniProt P35462); assay: Binding affinity to dopamine D3 receptor (unknown origin) at 0.1 mM by radioligand displacement assay relative to control
Sequence of D(3) dopamine receptor (Homo sapiens) (P35462 whole entry): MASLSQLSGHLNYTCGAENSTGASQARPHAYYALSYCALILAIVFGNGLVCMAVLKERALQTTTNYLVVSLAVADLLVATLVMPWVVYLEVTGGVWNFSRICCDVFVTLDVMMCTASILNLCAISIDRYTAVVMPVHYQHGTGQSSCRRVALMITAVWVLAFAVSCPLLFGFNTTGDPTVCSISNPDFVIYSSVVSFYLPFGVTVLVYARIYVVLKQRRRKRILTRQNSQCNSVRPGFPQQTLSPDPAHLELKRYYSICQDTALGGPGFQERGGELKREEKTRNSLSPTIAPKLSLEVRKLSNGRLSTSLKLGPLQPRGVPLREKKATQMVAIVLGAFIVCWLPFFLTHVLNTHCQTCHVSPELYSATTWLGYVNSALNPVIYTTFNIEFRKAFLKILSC

[30] = biological target: D(1B) dopamine receptor (Homo sapiens) (UniProt P21918); assay: Binding affinity to dopamine D5 receptor (unknown origin) at 0.1 mM by radioligand displacement assay relative to control
Sequence of D(1B) dopamine receptor (Homo sapiens) (P21918 whole entry): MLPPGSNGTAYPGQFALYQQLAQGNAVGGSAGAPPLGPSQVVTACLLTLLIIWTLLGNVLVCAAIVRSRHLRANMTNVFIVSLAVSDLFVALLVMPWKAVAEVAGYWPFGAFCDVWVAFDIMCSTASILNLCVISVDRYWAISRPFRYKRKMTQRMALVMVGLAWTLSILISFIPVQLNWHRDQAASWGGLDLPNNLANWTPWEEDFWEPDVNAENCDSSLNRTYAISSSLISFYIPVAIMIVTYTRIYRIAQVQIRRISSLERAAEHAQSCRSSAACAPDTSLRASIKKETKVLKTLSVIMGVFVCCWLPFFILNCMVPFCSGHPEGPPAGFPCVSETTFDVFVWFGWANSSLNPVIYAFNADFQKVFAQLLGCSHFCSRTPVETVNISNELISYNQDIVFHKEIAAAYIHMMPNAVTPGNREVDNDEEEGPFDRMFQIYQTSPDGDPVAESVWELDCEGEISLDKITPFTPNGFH

[31] = biological target: RAC-alpha serine/threonine-protein kinase (Homo sapiens) (UniProt P31749); assay: Inhibition of AKT phosphorylation in human NCI-H1650 cells at 20 to 40 uM after 12 hrs by Western blot analysis; type: cell-based
Sequence of RAC-alpha serine/threonine-protein kinase (Homo sapiens) (P31749 whole entry): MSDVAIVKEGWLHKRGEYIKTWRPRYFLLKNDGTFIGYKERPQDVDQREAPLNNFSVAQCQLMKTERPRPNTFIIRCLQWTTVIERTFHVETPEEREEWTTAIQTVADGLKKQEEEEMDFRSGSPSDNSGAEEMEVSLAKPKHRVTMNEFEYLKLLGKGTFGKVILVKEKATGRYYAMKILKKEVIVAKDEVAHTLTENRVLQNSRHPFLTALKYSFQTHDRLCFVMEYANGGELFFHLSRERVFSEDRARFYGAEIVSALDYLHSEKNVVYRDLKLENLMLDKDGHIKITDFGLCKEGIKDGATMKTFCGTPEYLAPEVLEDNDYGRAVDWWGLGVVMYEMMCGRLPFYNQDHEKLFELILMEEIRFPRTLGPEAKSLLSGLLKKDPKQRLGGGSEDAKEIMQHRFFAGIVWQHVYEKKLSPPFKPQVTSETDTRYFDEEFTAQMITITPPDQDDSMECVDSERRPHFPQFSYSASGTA

NCI-H1650 [32] = assay: Inhibition of ERK phosphorylation in human NCI-H1650 cells at 20 to 40 uM after 12 hrs by Western blot analysis; type: cell-based
[33] = AUCinfinity in mouse at 10 mg/kg, po; type: ADME, organism-based; design: dose 10 mg/kg, time infinity, route oral; settings: in vivo
Mus musculus = assay: Toxicity in mouse assessed as induction of lethargy at 10 mg/kg relative to control; type: organism-based; settings: in vivo
[34] = Oral bioavailability in mouse at 10 mg/kg; type: ADME, organism-based; settings: in vivo
[35] = biological target: D(3) dopamine receptor (Homo sapiens) (UniProt P35462); assay: Binding affinity to dopamine D3 receptor (unknown origin) at 1 mM by radioligand displacement assay relative to control
[36] = Bioavailability in mouse at 10 mg/kg, ip; type: ADME, organism-based; settings: in vivo
[37] = AUCinfinity in mouse at 1 mg/kg, ip; type: ADME, organism-based; design: time infinity, route intraperitoneal; settings: in vivo
[38] = Cmax in mouse at 10 mg/kg, ip; type: ADME, organism-based; design: dose 10 mg/kg, route intraperitoneal; settings: in vivo
[39] = Initial drug concentration in mouse at 1 mg/kg, iv; type: ADME, organism-based; settings: in vivo
[40] = Half life in mouse at 10 mg/kg, po; type: ADME, organism-based; settings: in vivo
NCI-H1650 [41] = assay: Cytotoxicity against human NCI-H1650 cells assessed as reduction of colony formation at 20 to 40 uM after 7 days by crystal violet staining; type: functional, cell-based
[42] = AUClast in mouse at 10 mg/kg, po; type: ADME, organism-based; settings: in vivo
[43] = biological target: D(1A) dopamine receptor (Homo sapiens) (UniProt P21728); assay: Binding affinity to dopamine D1 receptor (unknown origin) at 1 mM by radioligand displacement assay relative to control
[44] = biological target: D(2) dopamine receptor (Homo sapiens) (UniProt P14416); assay: Binding affinity to dopamine D2 receptor (unknown origin) at 1 mM by radioligand displacement assay relative to control
[45] = Cmax in mouse at 10 mg/kg, po; type: ADME, organism-based; design: dose 10 mg/kg, route oral; settings: in vivo
[46] = Tmax in mouse at 10 mg/kg, ip; type: ADME, organism-based; settings: in vivo
[47] = AUClast in mouse at 10 mg/kg, ip; type: ADME, organism-based; settings: in vivo
NCI-H1650 [48] = assay: Cell cycle arrest in human NCI-H1650 cells assessed as accumulation at sub-G1 phase by propidium iodide staining-based flow cytometric analysis; type: functional
[49] = Tmax in mouse at 10 mg/kg, po; type: ADME, organism-based; settings: in vivo
[50] = Half life in mouse at 1 mg/kg, ip; type: ADME, organism-based; settings: in vivo

SMILES: O=S(=O)(NC[C@H](O)CN1c2ccccc2CCc2ccccc21)c1ccc(OC(F)(F)F)cc1
- Tmax [1]: 1 h
- AUC(0-inf) [2]: 34700 ng·h/mL
- AUC(0-t) [3]: 18500 ng·h/mL
- bioavailability [4]: 36%
- Tmax [5]: 2 h
- clearance [6]: 44 mL/min/kg
- Tmax [7]: 1 h
- Cmax [8]: 1310 ng/mL
- AUC(0-inf) [9]: 3460 ng·h/mL
- GI50 (NCI-H1650 [10]): 15 µM
- bioavailability [11]: 94%
- AUC(0-t) [12]: 370 ng·h/mL
- AUC(0-inf) [13]: 5790 ng·h/mL
- bioavailability [14]: 50%
- AUC(0-t) [15]: 5700 ng·h/mL
- half-life [16]: 0.81 h
- AUC(0-t) [17]: 34700 ng·h/mL
- bioavailability [18]: 62%
- Cmax [19]: 2240 ng/mL
- AUC(0-inf) [20]: 376 ng·h/mL
- Cmax [21]: 4880 ng/mL
- Tmax [22]: 1 h
- Vd [23]: 1.61 L/kg
- AUC(0-t) [24]: 3300 ng·h/mL
- Cmax [25]: 6490 ng/mL

SMILES: COC(=O)NCCCN1c2ccccc2CCc2ccc(Cl)cc21
- inhibition [26]: < 5%
- inhibition [27]: < 5%
- GI50 (NCI-H1650 [10]): > 40 µM
- inhibition [28]: < 5%
- inhibition [29]: < 5%
- inhibition [30]: < 10%

SMILES: O=S(=O)(NCCN1c2ccccc2Sc2ccc(Cl)cc21)c1ccc(Cl)cc1
- GI50 (NCI-H1650 [10]): 20 µM
- inhibition [31]: Active
- inhibition (NCI-H1650 [32]): Active

SMILES: COC(=O)NCCCN1c2ccccc2Sc2ccc(Cl)cc21
- AUC(0-inf) [33]: 498 ng·h/mL
- inhibition [26]: < 5%
- inhibition [27]: < 5%
- Activity (Mus musculus): Non-toxic
- bioavailability [34]: 15.8%
- clearance [6]: 52.5 mL/min/kg
- inhibition [35]: 22%
- bioavailability [36]: 46.6%
- GI50 (NCI-H1650 [10]): > 40 µM
- AUC(0-t) [12]: 310 ng·h/mL
- AUC(0-inf) [37]: 1450 ng·h/mL
- Cmax [38]: 859 ng/mL
- inhibition [28]: < 5%
- C0 [39]: 1200 ng/mL
- half-life [40]: 1.19 h
- Activity (NCI-H1650 [41]): Active
- AUC(0-t) [42]: 489 ng·h/mL
- inhibition [43]: 14%
- inhibition [44]: 21%
- Cmax [45]: 349 ng/mL
- AUC(0-inf) [20]: 317 ng·h/mL
- Tmax [46]: 0.25 h
- inhibition [29]: < 5%
- AUC(0-t) [47]: 1450 ng·h/mL
- Activity (NCI-H1650 [48]): Dose-dependent effect
- Vd [23]: 1.76 L/kg
- Tmax [49]: 0.5 h
- half-life [50]: 2.87 h
- inhibition [30]: < 10%

— ChEMBL document CHEMBL3611968, “Reengineered tricyclic anti-cancer agents” (Bioorg Med Chem, 2015)
